{
  "source": "ChEMBL document CHEMBL4837214",
  "about": "“Design, synthesis, and biological evaluation of novel tetrahydroprotoberberine derivatives to reduce SREBPs expression for the treatment of hyperlipidemia” (Eur J Med Chem, 2021)",
  "key": {"[1]": {"tested_on": "Mus musculus", "experiment": "Hypolipidemic activity in high fat diet-induced C57BL/6J mouse assessed as reduction in serum TG level at 170 to 340 mg/kg, po administered daily for 6 weeks", "assay_type": "functional, organism-based", "conditions": "dose 170-340 mg/kg", "in_short": "(§1)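 Male C57BL/6J mice, six weeks old, fed a 45%-fat diet (HFD) for 15 weeks; chow-fed mice served as controls. Obese mice were randomized to vehicle (0.1% w/v CMC-Na) or 170 or 340 mg/kg, gavaged daily for 6 weeks while diet continued. Body weight, food intake, organ weights, serum lipids, tissue histology (H&E, Oil red O), liver SREBP blots and liver qPCR followed.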"}, "[2]": {"tested_on": "Mus musculus", "experiment": "Hypoglycemic activity in high fat diet-induced C57BL/6J mouse assessed as improvement in glucose tolerance at 170 to 340 mg/kg, po administered daily for 6 weeks and measured up to 120 mins by OGTT method", "assay_type": "functional, organism-based", "conditions": "dose 170-340 mg/kg", "in_short": "as §1"}, "[3]": {"experiment": "Tmax in Sprague-Dawley rat at 10 mg/kg, po measured upto 24 hrs by LC-MS/MS analysis", "assay_type": "ADME, organism-based", "conditions": "in vivo", "in_short": "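Six SD rats split into two groups of three, dosed 1 mg/kg IV or 10 mg/kg orally. IV blood drawn at 2, 5, 15, 30 min and 1, 2, 4, 6, 8, 12 h. Oral blood drawn at 5, 15, 30 min and 1, 2, 4, 6, 8, 12, 24 h. Serum drug measured by LC/MS/MS. Parameters are the average of three runs.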"}, "[4]": {"tested_on": "Mus musculus", "experiment": "[…] activity in high fat diet-induced C57BL/6J mouse assessed as reduction in LDLR mRNA level in liver at 170 to 340 mg/kg, po administered daily for 6 weeks by qRT-PCR analysis", "assay_type": "functional, organism-based", "conditions": "dose 170-340 mg/kg", "in_short": "as §1"}},
  "note": "Activity calls are given as the source filed them. The calls are words filed in the database; no cut-off is given here.",
  "data": [
    {"molecule": "COc1ccc2c(c1OCC1CCCCC1)CN1CCc3cc4c(cc3C1C2)OCO4", "note": "(centres undefined)", "values": [
      {"measurement": "Activity", "setting": "[1]", "result": "Active"},
      {"measurement": "Activity", "setting": "[2]", "result": "Active"},
      {"measurement": "Tmax", "setting": "[3]", "result": 6.67, "unit": "h"},
      {"measurement": "Activity", "setting": "[4]", "result": "Active"}
    ]}
  ]
}
